This is a sample that favours compounds with a hit; in the whole collection about 4.9% have one here.
STAT3 act: IL-6 driven STAT3 reporter potentiators, primary screen, U3A cells, luciferase, luminescence, MLSCN library; IL-6 STAT3-luciferase reporter; 100% = signal with IL-6 EC80 alone; activation (% of control), % at 5.6 µM; 190,000 tested, 0.91% active; AID 871, 2007;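 active = activation above the screen-wide mean of compound activation plus 3 SD, cut at about 130% in these data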;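 note: 0% = background luminescence of wells with medium and substrate only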
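Material: human U3A cells carrying STAT3-luciferase construct. Measured by: reporter luminescence signal. Timing: compound 1 h, then IL-6 6 h at 37 °C.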
STAT3 inh-1: IL-6 driven STAT3 reporter inhibitors, primary screen, U3A cells, luciferase, luminescence, MLSCN library; IL-6 STAT3-luciferase reporter; host cell line lacks STAT1; inhibition, % at 5.5 µM; 190,000 tested, 0.89% active; AID 862, 2007;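 active = inhibition above the mean inhibition across all screened compounds plus 3 SD, cut at about 44% in these data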;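 note: 0% = DMSO only wells and 100% = 100 µM nifuroxazide control wells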
APP 5'UTR act: activators of APP 5'UTR luciferase reporter, primary screen, SH-SY5Y cells. SH-SY5Y APP 5'UTR luciferase reporter, luminescence; zero percent = DMSO vehicle wells. activation, % at 2 µM. 190,000 tested, 1% active. AID 1276, 2008;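 active = activation above a set limit, based on mean plus 3 SD of controls, cut at about 140% in these data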
NF-kB expr up: activators of NF-kB expression in neurons, primary screen, cell-based, HTS; human neuronal cells, NF-kB reporter expression; active compounds read high; fold change at 12.5 µM; 190,000 tested, 1.6% active; in the data active = fold change above about 3.3
STAT1 inh: STAT1 signaling inhibitors, primary screen, cell-based, HTS, luciferase reporter. NIH 3T3 STAT1-luciferase reporter, IFN-gamma, luminescence. inhibition, % at 5.5 µM. 200,000 tested, 0.35% active;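 active = inhibition above a set limit, the mean inhibition across all tested compounds plus 3 SD, cut at about 34% in these data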;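 note: 0% = IFN-gamma with DMSO and 100% = IFN-gamma with 300 µM nifuroxazide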
STAT1 activator: STAT1 signaling activators, primary screen, cell-based, HTS, luciferase reporter; activation (% of control), % at 5.5 µM; 200,000 tested, 2.6% active; NIH 3T3 STAT1-luciferase reporter, IFN-gamma, luminescence; 100% = IFN-gamma alone, no compound;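 active = activation above the screen-wide mean activation plus 3 SD, cut at about 130% in these data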;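 note: raw ratio to IFN-gamma control signal so 100% means no change and 0% no light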
STAT3 inh-2: STAT3 reporter inhibitors, retest of hits, confirmation, U3A cells, luciferase, luminescence; shares compounds with STAT3 inh-1; IL-6 STAT3 luciferase reporter; cell line lacks STAT1; inhibition, % at 5.7 µM; 1,200 tested, 45% active;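 active = inhibition above the hit cutoff computed for the primary STAT3 screen, cut at about 44% in these data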;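 note: 0% = IL-6 plus DMSO and 100% = IL-6 plus nifuroxazide control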
NFkB inh 2: NF-kB reporter inhibitors in human cells, confirmation, counter-screen for STAT3 inhibitor project, cell-based, HEK293T, luciferase, TNF-alpha stimulus; shares compounds with STAT3 inh-1; 1,200 tested, 36% active; TNF-alpha induced; inhibition, % at 5.7 µM;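 active = inhibition above the mean of solvent-only control wells plus 3 SD, cutoff set per campaign, cut at about 13% in these data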;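 note: 0% = TNF-alpha with DMSO and 100% = TNF-alpha with MG high control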
STAT1 inh 2: STAT1 reporter inhibitors, IFN-gamma induced, confirmation, counter-screen for STAT3 inhibitor project, cell-based, NIH 3T3, luciferase luminescence | shares compounds with STAT3 inh-1 | NIH 3T3 STAT1-luciferase reporter | inhibition, % at 5.7 µM | 1,200 tested, 27% active | AID 1317, 2008;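 active = inhibition above the mean plus 3 SD of solvent-only control wells, limit set per screening run, cut at about 16% in these data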;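 note: 0% = DMSO with IFN-gamma and 100% = nifuroxazide control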
An asterisk follows results filed as active; / = no result given.

SMILES	STAT3 act	STAT3 inh-1	APP 5'UTR act	NF-kB expr up	STAT1 inh	STAT1 activator	STAT3 inh-2	NFkB inh 2	STAT1 inh 2
COc1ccc(C(=O)Nc2nc(-c3cccs3)c(NC(C)=O)s2)cc1	96	7	-15	2	25	79	/	/	/
COc1cccc(NC(=O)Nc2ccc3c(c2)nc(C)n3C)c1	57	54*	112	5.7*	7	92	12	-15	-39
COCc1cc(CN2CCCC2)c(O)c2ncccc12	96	12	-20	0.67	9	92	/	/	/
CCC(=O)Oc1ccc(-c2nc(-c3cccnc3)no2)cc1	62	46*	82	2.8	-20	118	25	-16	-39
COCCN(C(=O)CC1C(=O)NCCN1Cc1ccc(-c2ccccc2)cc1)C(C)C (stereo unspecified)	105	6	1	1	-3	102	/	/	/
Cc1nn(-c2ccccc2)c(Cl)c1/C=N/NC(=O)c1ccccc1NS(=O)(=O)c1cccs1	104	-4	-34	1	1	99	/	/	/
Cc1ccn2cc(-c3cc4ccccc4oc3=O)nc2c1	38	75*	116	5.4*	26	74	44*	27*	-51
Cc1ccc(C(=O)COC(=O)c2cccs2)cc1	64	47*	198*	7.5*	25	77	6	-23	-66
O=C(O/N=C1/CCCc2occc21)c1ccc(F)cc1	97	5	-19	1.4	-15	114	/	/	/
CC(C)C(C(=O)Nc1ccc2c(c1)OCCOCCOCCOCCO2)N1C(=O)c2ccccc2C1=O (stereo unspecified)	104	-4	-13	1.2	6	93	/	/	/
NNC(=O)c1cccc(COc2ccccc2Br)c1	39	71*	173*	2.5	22	80	61*	-10	10
COc1ccc(-c2c(C)n([O-])c3c([n+]2=O)CCCC3)cc1OC	103	-1	-19	1.3	0	99	/	/	/
O=[N+]([O-])c1cc(CN2CCN(c3ccccc3)CC2)c(O)c2ncccc12	89	15	-80	0.73	15	87	/	/	/
O=c1[nH]c2ccccc2nc1/C=C(\O)C1CC1	89	13	2	1.6	2	98	/	/	/
Cc1ccc(CC(=O)Nc2ccncc2)cc1	62	46*	-11	0.91	29	73	52*	11	24*
CC(CCCC(C)(C)O)NC(=O)c1cc(COc2ccc3ncccc3c2)on1 (stereo unspecified)	50	63*	4	0.93	30	71	63*	21*	24*
Clc1ccc(-c2nc(-c3ccccn3)no2)cc1Cl	45	71*	117	3	-7	106	33	14*	-31
Cc1ccc2[nH]c3c(N4CCN(Cc5ccc6c(c5)OCO6)CC4)ncnc3c2c1	59	54*	18	0.39	31	72	33	15*	17*
N/C(=N\OC(=O)c1ccccc1[N+](=O)[O-])c1cccnc1	112	-3	41	1.6	-16	110	/	/	/
Cc1ccc(S(=O)(=O)N2CCN(C(=O)c3cc4c(C)nn(-c5ccccc5)c4s3)CC2)cc1	101	-1	/	0.73	4	99	/	/	/
COc1ccc(CNC(=O)C(=O)NCCCn2ccnc2)cc1	104	-2	-7	1.2	-2	100	/	/	/
CCOC(=O)c1[nH]c2ccccc2c1NC(=O)C(C)(C)C	102	3	-20	1	0	100	/	/	/
COc1cc(CCC(=O)Nc2ccc(S(=O)(=O)NC3=NCCCCC3)cc2)cc(OC)c1OC	94	8	8	1	1	99	/	/	/
O=C(Nc1nc2c(F)cc(F)cc2s1)c1ccccn1	48	66*	18	4.2*	19	82	34	-20	-131
Cn1c(N/N=C/c2cc3ccccc3nc2Cl)nc2ccccc21	56	53*	121	1.1	-1	101	28	25*	10
SMILES	STAT3 act	STAT3 inh-1	APP 5'UTR act	NF-kB expr up	STAT1 inh	STAT1 activator	STAT3 inh-2	NFkB inh 2	STAT1 inh 2
O=C(Cn1ncc(N2CCOCC2)c(Br)c1=O)c1ccc(Cl)cc1	94	9	26	0.93	-17	114	/	/	/
CCc1ccc(NC(=S)Nc2cccc(OC)c2)cc1	95	12	28	1.3	-3	103	/	/	/
CC(C)C(=O)Nc1ccc(-c2nc3cccnc3o2)cc1	61	48*	151*	2.7	-51	147*	15	-34	-90
O=C(Nc1ccc2c(c1)nc1n2CCSC1)c1ccco1	51	63*	110	2.8	4	96	24	-16	-38
COC(=O)c1ccc(NC(=O)c2ccc(CN3CCOCC3)cc2)cc1	58	54*	-4	1.1	1	100	39	1	-5
COc1ccc(-n2c(=O)/c(=C\c3cccs3)s/c2=C(/C#N)C(=O)N2CCN(C)CC2)cc1	107	-4	18	1.4	3	96	/	/	/
CC(=O)N1N=C(c2ccc(C)cc2)CC1c1ccco1 (stereo unspecified)	104	3	31	1.8	-15	113	/	/	/
O=C(Nc1cc(C(F)(F)F)ccc1Cl)c1ccncc1	88	17	1	0.83	-6	105	/	/	/
Cc1ccc2nc(NC(=O)CSCC(=O)OCC(=O)c3ccccc3)sc2c1	58	51*	-21	0.54	13	89	57*	23*	24*
CCOc1cccc(/C=N/NC(=S)Nc2ccccc2[N+](=O)[O-])c1O	43	69*	82	0.48	15	85	24	-8	-32
CCOC(=O)CNC(=O)c1ccc(Cl)s1	105	-6	15	1.1	-2	102	/	/	/
O=C(Nc1nc(-c2ccc3c(c2)OCCO3)cs1)c1ccc(S(=O)(=O)N2CCCCC2)cc1	67	45*	-16	0.57	8	92	62*	18*	0
CC(=O)Nc1cc2c(ccc3ccccc32)oc1=O	85	20	4	1.5	-24	121	/	/	/
Cn1c(N=Nc2ccccc2)nc2ccccc21	58	51*	180*	3.6*	-34	131*	-14	-13	-120
COc1ccc2o/c(=N/NC(=S)Nc3ccccc3)c(C(N)=O)cc2c1	102	-2	11	1.1	-4	104	/	/	/

High-throughput results: PubChem, several laboratories
